Reference: ChEMBL document CHEMBL3085768, “Structure-guided design of potent diazobenzene inhibitors for the BET bromodomains” (J Med Chem, 2013)
pIC50, pKi: −log10 of the molar value. Calls of active or inactive are those of the source. The calls are words filed in the database; no cut-off is given here.

What was measured:
[1] = molecular target: T1, Bromodomain-containing protein 4 (Homo sapiens, UniProt O60885); assay: Displacement of fluorescein-labeled MS574 from recombinant human BRD4 BrD1 after 1 hr by fluorescence anisotropy assay; conditions: for pKi: read-out: Ki
Summary of the method: (§1)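 Competition fluorescence anisotropy with His-tag-removed recombinant bromodomain (Ni-IDA purified, thrombin cleaved) at 0.25–1 µM, chosen so that 50–80% of probe is bound. FITC-labeled probe at 80 nM (≤2Kd), unlabeled ligand titrated, in PBS pH 7.4, read after 1 h at 25 °C. IC50 from curve fit, converted to Ki with the Nikolovska-Coleska correction to Cheng-Prusoff (one-site competitive). The resolvable Ki is limited by the probe Kd.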

[2] = molecular target: T1, Bromodomain-containing protein 4; assay: Displacement of fluorescein-labeled MS574 from recombinant human BRD4 BrD2 after 1 hr by fluorescence anisotropy assay; summary of the method: as §1
[3] = molecular target: SWI/SNF-related matrix-associated actin-dependent regulator of chromatin subfamily A member 4 (Homo sapiens, UniProt P51532); assay: Displacement of fluorescein-labeled MS239 from recombinant human SMARCA4 bromodomain after 1 hr by fluorescence anisotropy assay; summary of the method: as §1
CREB-binding protein = CREB-binding protein (Homo sapiens, UniProt Q92793); assay: Displacement of fluorescein-labeled MS226 from recombinant human CBP bromodomain after 1 hr by fluorescence anisotropy assay; summary of the method: as §1
[4] = molecular target: T2, Bromodomain-containing protein 7 (Homo sapiens, UniProt Q9NPI1); assay: Displacement of fluorescein-labeled MS226 from recombinant human BRD7 after 1 hr by fluorescence anisotropy assay; summary of the method: as §1
T2 sequence (Q9NPI1 whole entry): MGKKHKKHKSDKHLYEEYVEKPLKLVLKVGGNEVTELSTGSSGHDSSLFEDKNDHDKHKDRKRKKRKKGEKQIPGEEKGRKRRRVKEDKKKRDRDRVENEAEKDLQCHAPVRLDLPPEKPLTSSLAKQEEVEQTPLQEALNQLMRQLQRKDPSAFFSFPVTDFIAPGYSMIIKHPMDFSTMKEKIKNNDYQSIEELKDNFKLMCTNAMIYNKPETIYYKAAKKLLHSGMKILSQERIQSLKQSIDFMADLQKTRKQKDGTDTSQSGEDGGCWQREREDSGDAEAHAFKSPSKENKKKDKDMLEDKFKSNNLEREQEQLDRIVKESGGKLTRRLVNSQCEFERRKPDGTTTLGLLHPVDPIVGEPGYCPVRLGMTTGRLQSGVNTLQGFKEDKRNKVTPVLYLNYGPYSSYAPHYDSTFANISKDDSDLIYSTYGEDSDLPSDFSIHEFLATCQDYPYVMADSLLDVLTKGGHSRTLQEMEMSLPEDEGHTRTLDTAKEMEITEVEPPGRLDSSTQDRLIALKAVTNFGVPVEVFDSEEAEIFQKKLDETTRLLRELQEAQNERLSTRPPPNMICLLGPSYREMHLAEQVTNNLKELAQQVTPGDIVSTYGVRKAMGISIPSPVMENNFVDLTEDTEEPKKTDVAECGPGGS

[5] = molecular target: T3, Bromodomain-containing protein 3 (Homo sapiens, UniProt Q15059); assay: Displacement of fluorescein-labeled MS574 from recombinant human BRD3 BrD2 after 1 hr by fluorescence anisotropy assay; summary of the method: as §1
[6] = molecular target: T3, Bromodomain-containing protein 3; assay: Displacement of fluorescein-labeled MS574 from recombinant human BRD3 BrD1 after 1 hr by fluorescence anisotropy assay; summary of the method: as §1
[7] = molecular target: T4, Bromodomain-containing protein 4 (Mus musculus, UniProt Q9ESU6); assay: (§2) Inhibition of BRD4 in LPS-stimulated mouse RAW264.7 cells assessed as inhibition of NF-kappaB-mediated IL-6 expression preincubated for 30 mins followed by LPS stimulation measured after 24 hrs by ELISA; assay type: cell-based
Summary of the method: (§3)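 RAW264.7 cells grown in DMEM/10% FBS at 37 °C, 5% CO2, plated at 3 × 10^5 cells/mL, pretreated with inhibitor for 30 min. Medium was then replaced with LPS (1 µg/mL) plus inhibitor for 24 h. Compounds were diluted from DMSO to 0.28–50000 nM, final DMSO 0.05% (v/v). Supernatant IL-6 was measured by mouse ELISA read at 570 nm.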

[8] = molecular target: Bromodomain-containing protein 4 (Mus musculus) (UniProt Q9ESU6); assay: as §2; assay type: cell-based; summary of the method: as §3
RAW264.7 = assay: Cytotoxicity against mouse RAW264.7 cells assessed as cell viability up to 100 uM after 24 hrs by MTT assay; assay type: cell-based; conditions: raw264.7, 24 h
Summary of the method: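 RAW264.7 macrophages seeded at 1 × 10^4 cells/well, settled 18 h at 37 °C, then exposed to inhibitors up to 100 µM for 24 h. Compounds were predissolved in DMSO and diluted in medium, final DMSO 0.05% (v/v). MTT (4 mg/ml) was added for 4 h at 37 °C, formazan solubilized in DMSO, and absorbance read at 570/630 nm.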

[9] = molecular target: T4, Bromodomain-containing protein 4; assay: (§4) Inhibition of BRD4 in LPS-stimulated mouse RAW264.7 cells assessed as inhibition of NF-kappaB-mediated nitric oxide production preincubated for 30 mins followed by LPS stimulation measured after 24 hrs by spectrophotometric analysis; assay type: cell-based
Summary of the method: (§5)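 RAW264.7 cells in DMEM/10% FBS, plated at 3 × 10^5 cells/mL, pretreated with inhibitor 30 min, then LPS (1 µg/mL) plus inhibitor for 24 h. Inhibitor concentrations 0.28–50000 nM from DMSO stock, final DMSO 0.05% (v/v). Nitrite in the supernatant was measured spectrophotometrically at 520 nm.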

[10] = molecular target: Bromodomain-containing protein 4 (Mus musculus) (UniProt Q9ESU6); assay: as §4; assay type: cell-based; summary of the method: as §5

T3 sequence (Q15059 whole entry): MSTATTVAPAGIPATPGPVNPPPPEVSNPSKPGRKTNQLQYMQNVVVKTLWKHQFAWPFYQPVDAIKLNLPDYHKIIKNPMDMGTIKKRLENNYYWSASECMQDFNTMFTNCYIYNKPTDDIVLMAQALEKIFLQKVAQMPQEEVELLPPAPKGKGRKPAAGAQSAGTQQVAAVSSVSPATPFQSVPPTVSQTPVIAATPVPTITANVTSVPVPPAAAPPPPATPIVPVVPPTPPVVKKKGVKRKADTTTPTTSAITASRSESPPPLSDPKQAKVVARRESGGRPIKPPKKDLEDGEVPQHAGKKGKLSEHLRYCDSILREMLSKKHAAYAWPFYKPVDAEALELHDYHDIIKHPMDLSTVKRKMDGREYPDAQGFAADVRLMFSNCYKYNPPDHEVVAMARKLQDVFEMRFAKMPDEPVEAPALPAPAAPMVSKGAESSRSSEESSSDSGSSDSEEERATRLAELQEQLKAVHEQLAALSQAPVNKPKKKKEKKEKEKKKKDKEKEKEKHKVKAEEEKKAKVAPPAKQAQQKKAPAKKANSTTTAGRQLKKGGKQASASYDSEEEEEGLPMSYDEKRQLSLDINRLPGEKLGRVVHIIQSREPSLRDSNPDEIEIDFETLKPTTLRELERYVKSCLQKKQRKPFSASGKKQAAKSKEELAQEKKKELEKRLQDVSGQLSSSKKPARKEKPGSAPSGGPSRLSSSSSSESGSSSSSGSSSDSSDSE
Chain of CREB-binding protein (Q92793 whole entry): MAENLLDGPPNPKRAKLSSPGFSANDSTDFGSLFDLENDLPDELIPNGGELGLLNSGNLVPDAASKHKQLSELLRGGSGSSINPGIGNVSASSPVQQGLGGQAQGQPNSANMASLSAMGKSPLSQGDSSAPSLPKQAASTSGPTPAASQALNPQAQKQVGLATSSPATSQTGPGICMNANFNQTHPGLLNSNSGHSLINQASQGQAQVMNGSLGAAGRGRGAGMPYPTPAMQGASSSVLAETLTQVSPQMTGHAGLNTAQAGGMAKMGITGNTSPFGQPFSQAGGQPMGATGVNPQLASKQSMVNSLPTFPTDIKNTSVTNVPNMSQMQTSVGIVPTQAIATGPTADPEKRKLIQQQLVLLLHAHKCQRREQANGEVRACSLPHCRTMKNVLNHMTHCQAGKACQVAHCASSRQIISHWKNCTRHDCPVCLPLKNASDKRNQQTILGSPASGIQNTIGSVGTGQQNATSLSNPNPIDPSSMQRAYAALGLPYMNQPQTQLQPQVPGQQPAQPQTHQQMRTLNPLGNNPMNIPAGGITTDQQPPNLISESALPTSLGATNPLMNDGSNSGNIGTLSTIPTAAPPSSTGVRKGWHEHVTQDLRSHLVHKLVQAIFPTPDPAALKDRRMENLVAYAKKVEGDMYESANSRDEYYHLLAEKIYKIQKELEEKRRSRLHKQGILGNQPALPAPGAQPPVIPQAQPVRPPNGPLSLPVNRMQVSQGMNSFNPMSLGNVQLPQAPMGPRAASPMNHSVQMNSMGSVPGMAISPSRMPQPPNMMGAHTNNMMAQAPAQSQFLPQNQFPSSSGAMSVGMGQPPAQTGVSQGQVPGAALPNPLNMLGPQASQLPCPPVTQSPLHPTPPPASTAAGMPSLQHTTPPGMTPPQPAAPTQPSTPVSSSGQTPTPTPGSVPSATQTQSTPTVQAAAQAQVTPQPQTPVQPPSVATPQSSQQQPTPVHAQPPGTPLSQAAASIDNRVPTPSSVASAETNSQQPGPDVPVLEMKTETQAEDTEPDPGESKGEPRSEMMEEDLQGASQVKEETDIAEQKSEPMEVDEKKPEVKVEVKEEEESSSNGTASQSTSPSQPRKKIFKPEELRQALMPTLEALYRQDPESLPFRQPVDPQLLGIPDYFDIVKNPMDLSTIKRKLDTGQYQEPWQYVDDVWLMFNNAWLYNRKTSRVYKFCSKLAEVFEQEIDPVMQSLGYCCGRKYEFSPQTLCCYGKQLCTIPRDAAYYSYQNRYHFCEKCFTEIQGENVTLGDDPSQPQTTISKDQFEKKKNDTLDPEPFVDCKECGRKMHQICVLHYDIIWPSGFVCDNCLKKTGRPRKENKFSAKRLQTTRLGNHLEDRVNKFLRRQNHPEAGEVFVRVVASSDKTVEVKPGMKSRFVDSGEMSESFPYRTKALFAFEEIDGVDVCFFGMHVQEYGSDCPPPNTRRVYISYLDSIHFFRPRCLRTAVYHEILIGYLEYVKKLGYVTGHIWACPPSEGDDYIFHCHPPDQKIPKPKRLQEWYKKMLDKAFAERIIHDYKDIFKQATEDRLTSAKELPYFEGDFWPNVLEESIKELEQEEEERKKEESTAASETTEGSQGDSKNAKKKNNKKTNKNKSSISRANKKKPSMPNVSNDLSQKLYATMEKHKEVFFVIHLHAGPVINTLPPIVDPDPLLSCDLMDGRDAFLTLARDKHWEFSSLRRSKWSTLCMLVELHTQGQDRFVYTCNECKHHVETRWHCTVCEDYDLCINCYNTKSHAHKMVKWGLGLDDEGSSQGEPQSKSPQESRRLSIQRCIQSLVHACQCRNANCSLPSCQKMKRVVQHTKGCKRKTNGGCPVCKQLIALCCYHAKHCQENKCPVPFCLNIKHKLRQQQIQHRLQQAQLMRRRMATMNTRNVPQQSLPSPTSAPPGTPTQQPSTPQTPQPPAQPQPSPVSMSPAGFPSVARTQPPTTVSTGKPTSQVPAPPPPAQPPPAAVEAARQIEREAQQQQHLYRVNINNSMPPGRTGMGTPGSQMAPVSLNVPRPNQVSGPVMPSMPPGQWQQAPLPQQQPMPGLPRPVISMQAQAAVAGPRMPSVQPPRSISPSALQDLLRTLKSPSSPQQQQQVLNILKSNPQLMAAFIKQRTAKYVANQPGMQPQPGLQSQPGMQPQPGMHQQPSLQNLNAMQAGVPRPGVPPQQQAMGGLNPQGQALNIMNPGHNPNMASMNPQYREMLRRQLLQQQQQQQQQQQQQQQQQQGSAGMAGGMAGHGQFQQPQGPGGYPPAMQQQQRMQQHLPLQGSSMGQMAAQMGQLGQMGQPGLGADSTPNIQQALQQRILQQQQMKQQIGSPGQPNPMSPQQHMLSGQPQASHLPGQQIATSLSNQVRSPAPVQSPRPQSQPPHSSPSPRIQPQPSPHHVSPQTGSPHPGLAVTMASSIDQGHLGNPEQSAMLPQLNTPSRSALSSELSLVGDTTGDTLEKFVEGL
Chain of SWI/SNF-related matrix-associated actin-dependent regulator of chromatin subfamily A member 4 (P51532 whole entry): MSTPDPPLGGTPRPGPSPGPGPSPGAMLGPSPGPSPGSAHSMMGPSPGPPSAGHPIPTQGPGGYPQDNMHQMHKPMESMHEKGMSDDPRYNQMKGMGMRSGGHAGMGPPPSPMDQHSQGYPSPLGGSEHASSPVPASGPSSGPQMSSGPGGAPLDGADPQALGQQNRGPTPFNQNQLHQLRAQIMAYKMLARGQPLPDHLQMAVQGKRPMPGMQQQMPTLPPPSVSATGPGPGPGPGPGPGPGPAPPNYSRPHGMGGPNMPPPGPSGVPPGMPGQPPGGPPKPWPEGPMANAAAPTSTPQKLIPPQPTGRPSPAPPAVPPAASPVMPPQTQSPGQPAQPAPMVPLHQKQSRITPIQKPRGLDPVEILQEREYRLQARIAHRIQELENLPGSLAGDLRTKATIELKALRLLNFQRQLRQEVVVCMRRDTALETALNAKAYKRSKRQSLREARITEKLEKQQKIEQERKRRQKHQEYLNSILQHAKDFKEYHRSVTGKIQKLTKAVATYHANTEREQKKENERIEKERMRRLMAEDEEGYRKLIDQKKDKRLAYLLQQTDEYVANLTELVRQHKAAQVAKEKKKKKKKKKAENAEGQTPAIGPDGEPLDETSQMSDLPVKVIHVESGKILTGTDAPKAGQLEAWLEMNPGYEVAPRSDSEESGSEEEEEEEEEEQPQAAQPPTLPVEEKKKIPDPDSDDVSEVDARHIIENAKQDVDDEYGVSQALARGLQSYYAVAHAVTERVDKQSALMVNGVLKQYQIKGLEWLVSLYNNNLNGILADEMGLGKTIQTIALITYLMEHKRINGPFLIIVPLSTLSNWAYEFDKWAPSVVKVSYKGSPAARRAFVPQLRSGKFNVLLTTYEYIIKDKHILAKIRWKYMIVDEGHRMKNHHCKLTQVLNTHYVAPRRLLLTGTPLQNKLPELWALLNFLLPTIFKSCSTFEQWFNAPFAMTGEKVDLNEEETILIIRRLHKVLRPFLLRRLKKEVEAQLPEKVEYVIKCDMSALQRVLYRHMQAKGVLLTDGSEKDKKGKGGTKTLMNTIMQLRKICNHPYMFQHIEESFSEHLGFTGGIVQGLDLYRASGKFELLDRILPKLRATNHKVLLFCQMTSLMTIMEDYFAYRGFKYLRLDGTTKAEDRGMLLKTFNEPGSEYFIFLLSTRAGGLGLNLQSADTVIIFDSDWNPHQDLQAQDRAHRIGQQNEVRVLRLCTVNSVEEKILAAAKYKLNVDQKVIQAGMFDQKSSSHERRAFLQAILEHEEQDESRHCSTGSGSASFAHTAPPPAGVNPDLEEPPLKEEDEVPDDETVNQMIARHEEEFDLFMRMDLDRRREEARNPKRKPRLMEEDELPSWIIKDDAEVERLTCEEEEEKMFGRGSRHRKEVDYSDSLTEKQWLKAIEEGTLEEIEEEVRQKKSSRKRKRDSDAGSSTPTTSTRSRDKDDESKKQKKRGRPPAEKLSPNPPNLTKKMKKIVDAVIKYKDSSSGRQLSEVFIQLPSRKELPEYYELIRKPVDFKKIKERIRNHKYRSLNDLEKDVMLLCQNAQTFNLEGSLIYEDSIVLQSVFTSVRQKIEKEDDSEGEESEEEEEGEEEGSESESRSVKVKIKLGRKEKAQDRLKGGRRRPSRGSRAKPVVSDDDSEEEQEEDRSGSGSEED

Structure (SMILES) | pKi [1] | pKi [2] | also measured
Cc1nc(/N=N/c2ccc(S(=O)(=O)Nc3ccccn3)cc2)c(CO)c(C=O)c1O |  |  | inhibition [1]: inactive
Cc1cc(/N=N/c2cc(S(=O)(=O)O)c(C)cc2C)c(N)cc1O [ISCHEMIN] | 4.96 | 4.70 | 
Cc1cc(/N=N/c2ccc(S(=O)(=O)Nc3ccc(F)cc3)cc2)cc(C)c1O | 5.74 | 5.05 | 
Cc1cc(/N=N/c2ccc(S(=O)(=O)Nc3ccccn3)cc2)cc(Br)c1O | 5.55 | 5.35 | 
Cc1cc(/N=N/c2ccc(S(=O)(=O)NCc3ccc(C(F)(F)F)cc3)cc2)cc(C)c1O | < 4.00 | < 4.00 | 
CC(=O)Nc1c(C)cc(/N=N/c2ccc(S(=O)(=O)Nc3ccccn3)cc2)cc1C |  |  | inhibition [1]: inactive; inhibition [2]: inactive
CC(C)(C)c1cc(/N=N/c2ccc(S(=O)(=O)Nc3ccccn3)cc2)cc(C(C)(C)C)c1O |  |  | inhibition [1]: inactive; inhibition [2]: inactive
O=S(=O)(Nc1ccccn1)c1ccc(/N=N/c2ccc(O)c(C(F)(F)F)c2)cc1 | 5.02 | 5.17 | 
O=S(=O)(Nc1ccccn1)c1ccc(/N=N/c2ccc(O)c(Br)c2)cc1 | 5.33 | 5.33 | 
Cc1cc(C)c(S(=O)(=O)O)cc1/N=N/c1cc(C)c(O)c(C)c1 | 5.31 | 5.20 | 
COc1ccc(NS(=O)(=O)c2ccc(/N=N/c3cc(C)c(O)c(C)c3)cc2)cc1 | 5.19 | 5.18 | 
Cc1nc(/N=N/c2ccc(S(=O)(=O)Nc3ccccn3)cc2)c(CO)c(C)c1O |  |  | inhibition [1]: inactive
Cc1cc(/N=N/c2ccc(S(=O)(=O)Nc3ccccn3)cc2)cc(Cl)c1O | 5.85 | 5.32 | 
CC(C)c1cc(/N=N/c2ccc(S(=O)(=O)Nc3ccccn3)cc2)cc(C(C)C)c1O |  |  | inhibition [1]: inactive; inhibition [2]: inactive
O=S(=O)(Nc1ccccn1)c1ccc(/N=N/c2cc(Cl)c(O)c(Cl)c2)cc1 | 5.90 | 5.31 | 
O=S(=O)(Nc1ccccn1)c1ccc(/N=N/c2ccc(O)c3ccccc23)cc1 |  |  | inhibition [1]: Active
COc1ccc(NS(=O)(=O)c2ccc(/N=N/c3cc(C)c(O)c(C)c3)cc2)nc1 | 6.30 | 5.65 | 
Cc1cc(/N=N/c2ccc(S(=O)(=O)N(C)c3ccccn3)cc2)cc(C)c1O | 5.10 | 5.15 | 
COc1cc(/N=N/c2cc(C)c(O)c(C)c2)ccc1S(=O)(=O)Nc1ccccn1 | 5.50 | 5.11 | 
COc1c(C)cc(/N=N/c2ccc(S(=O)(=O)Nc3ccccn3)cc2)cc1C |  |  | inhibition [1]: inactive; inhibition [2]: inactive
Cc1cc(/N=N/c2ccc(S(=O)(=O)Nc3ccc(C(N)=O)cc3)cc2)cc(C)c1O | 5.02 | 4.91 | 

Structure (SMILES) | pKi [1] | pKi [2] | also measured
Cc1cc(/N=N/c2ccc(S(=O)(=O)Nc3ccc(C(=O)O)cn3)cc2)cc(C)c1O | 6.49 | 5.86 | 
Cc1cc(/N=N/c2ccc(S(=O)(=O)Nc3ccc(C(F)(F)F)cc3)cc2)cc(C)c1O | 4.97 | 5.15 | 
O=S(=O)(Nc1ccccn1)c1ccc(/N=N/c2ccc(O)c(O)c2)cc1 | 5.34 | 5.41 | 
Cc1cc(/N=N/c2ccc(S(=O)(=O)Nc3cc(Cl)ccn3)cc2)cc(C)c1O | 6.05 | 5.23 | 
Cc1cc(/N=N/c2ccc(S(=O)(=O)Nc3ccc(F)cn3)cc2)cc(C)c1O | 5.89 | 5.46 | 
COc1cc(/N=N/c2ccc(S(=O)(=O)Nc3ccccn3)cc2)c(N)cc1O | 5.89 | 5.27 | 
O=S(=O)(Nc1ccccn1)c1ccc(/N=N/c2cc(Br)c(O)c(Br)c2)cc1 | 6.28 | 5.37 | 
Cc1cc(/N=N/c2ccc(S(=O)(=O)Nc3ccc(Cl)cn3)cc2)cc(C)c1O | 6.14 | 5.23 | 
Cc1cc(/N=N/c2ccc(S(=O)(=O)Nc3ccccn3)cc2)ccc1O | 5.19 | 5.09 | 
O=S(=O)(Nc1ccccn1)c1ccc(/N=N/c2ccc(O)c3c2CCCC3)cc1 |  |  | inhibition [1]: Active
O=S(=O)(Nc1ccccn1)c1ccc(/N=N/c2ccc(O)c3c2NCCC3)cc1 |  |  | inhibition [1]: Active
Cc1nc(/N=N/c2ccc(S(=O)(=O)Nc3ccccn3)cc2)c(C)c(C)c1O | 5.22 | 5.04 | 
Cc1cc(/N=N/c2ccc(S(=O)(=O)Nc3ccccn3)cc2)cc(C)c1O | 6.04 | 5.37 | pKi [3]: > 5.18; pKi (CREB-binding protein): 5.15; pKi [4]: 5.45; pKi [5]: 5.61; pKi [6]: 5.79; pIC50 [7]: 4.80; inhibition [8]: Dose-dependent effect; Activity (RAW264.7): Non-toxic; Ki ([1]; read-out: pKi (converted)): 912 nM; pIC50 [9]: 4.33; inhibition [10]: Dose-dependent effect
Cc1nc(/N=N/c2ccc(S(=O)(=O)Nc3ccccn3)cc2)c(CO)c(CN)c1O |  |  | inhibition [1]: inactive
Cc1cc(/N=N/c2ccc(S(=O)(=O)Nc3ccc(Br)cn3)cc2)cc(C)c1O | 5.18 | 4.41 | 
Cc1cc(/N=N/c2ccc(S(=O)(=O)Nc3ccccn3)cc2)nc(C)c1O | 5.64 | 4.61 | 
CC1(C)Cc2c(/N=N/c3ccc(S(=O)(=O)Nc4ccccn4)cc3)ccc(O)c2O1 |  |  | inhibition [1]: Active
Cc1cc(/N=N/c2ccc(S(=O)(=O)Nc3ccccn3)cc2)cc(O)c1O | 5.62 | 5.49 | 
O=S(=O)(Nc1ccccn1)c1ccc(/N=N/c2ccc(O)c(Cl)c2)cc1 | 5.89 | 5.21 | 
Cc1cc(/N=N/c2cccc(S(=O)(=O)Nc3ccccn3)c2)cc(C)c1O | 5.22 | 4.39 | 
Cc1cc(/N=N/c2ccc(S(=O)(=O)Nc3cccc(C(F)(F)F)c3)cc2)cc(C)c1O | 5.21 | 5.11 | 
